Blank lines part the entries; values can stand above or below the molecule they belong to. Calls of active or inactive are those of the source. The calls are words filed in the database; no cut-off is given here.
What was measured:
Mus musculus [1] = test: Suppression of blood glucose concentration in ob/ob C57Bl/6J mouse model of T2DM at 4.5 mg/kg, ip and treated with 60 mg/kg, po OATP/MRP2 inhibitor rifampicin 2.5 hrs prior to oral glucose-tolerance test; assay type: functional, organism-based
Summary of the method: (§1)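 Male ob/ob mice aged 10–11 weeks, n=7, randomised on blood glucose and fasted overnight. Rifampicin 60 mg/kg p.o. 2.5 h before the oGTT, compound 30 mg/kg p.o. 1 h before, GLP1(9-36)NH2 i.p. 15 min before, each given as indicated. Glucose 2 g/kg orally. Tail-vein glucose by glucometer at 0, 15, 30, 60 and 90 min.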

Mus musculus [2] = test: Suppression of blood glucose concentration in ob/ob C57Bl/6J mouse model of T2DM at 4.5 mg/kg, ip in absence of 60 mg/kg, po OATP/MRP2 inhibitor rifampicin by oral glucose-tolerance test; assay type: functional, organism-based; summary of the method: as §1
[3] = target: T1, Glucagon-like peptide 1 receptor (Homo sapiens, UniProt P43220); test: Positive allosteric modulator activity at human GLP-1R expressed in PSC-HEK293 cells in presence of EC20 level of GLP1(9-36)NH2 incubated for 30 mins by HTRF cAMP assay relative to control; assay type: functional, cell-based
T1 sequence (P43220 whole entry): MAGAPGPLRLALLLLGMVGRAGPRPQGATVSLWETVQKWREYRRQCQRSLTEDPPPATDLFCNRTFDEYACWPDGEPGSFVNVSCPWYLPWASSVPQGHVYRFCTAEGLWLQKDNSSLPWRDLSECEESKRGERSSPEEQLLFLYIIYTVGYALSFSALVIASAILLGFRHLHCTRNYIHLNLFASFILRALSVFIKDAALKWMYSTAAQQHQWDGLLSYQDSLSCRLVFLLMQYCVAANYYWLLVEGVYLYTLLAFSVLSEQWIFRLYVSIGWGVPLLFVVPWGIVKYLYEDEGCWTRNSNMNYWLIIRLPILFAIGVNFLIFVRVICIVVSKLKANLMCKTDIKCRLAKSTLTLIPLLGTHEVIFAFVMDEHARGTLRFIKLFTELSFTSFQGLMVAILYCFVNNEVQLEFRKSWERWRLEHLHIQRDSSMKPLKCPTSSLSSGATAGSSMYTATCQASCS
Summary of the method: (§2)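 Thaw-and-use PSC-HEK293 cells stably expressing human GLP-1R, 2000 cells/well in HBSS/20 mM HEPES/0.1% BSA with 2 mM IBMX. Enhancer format: compound dose-response plus fixed EC20 GLP1(9-36)NH2. Shift format: GLP1(9-36)NH2 dose-response plus 10 or 3 μM compound. 30 min at room temperature. HTRF cAMP read after 1 h lysis (665/620 nm). EC50 from a 4-parameter logistic fit.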

[4] = target: T2, Glucagon-like peptide 1 receptor (Mus musculus, UniProt O35659); test: Positive allosteric modulator activity at mouse GLP-1R expressed in PSC-HEK293 cells in presence of EC20 level of GLP1(9-36)NH2 incubated for 30 mins by HTRF cAMP assay; assay type: functional, cell-based
T2 sequence (O35659 whole entry): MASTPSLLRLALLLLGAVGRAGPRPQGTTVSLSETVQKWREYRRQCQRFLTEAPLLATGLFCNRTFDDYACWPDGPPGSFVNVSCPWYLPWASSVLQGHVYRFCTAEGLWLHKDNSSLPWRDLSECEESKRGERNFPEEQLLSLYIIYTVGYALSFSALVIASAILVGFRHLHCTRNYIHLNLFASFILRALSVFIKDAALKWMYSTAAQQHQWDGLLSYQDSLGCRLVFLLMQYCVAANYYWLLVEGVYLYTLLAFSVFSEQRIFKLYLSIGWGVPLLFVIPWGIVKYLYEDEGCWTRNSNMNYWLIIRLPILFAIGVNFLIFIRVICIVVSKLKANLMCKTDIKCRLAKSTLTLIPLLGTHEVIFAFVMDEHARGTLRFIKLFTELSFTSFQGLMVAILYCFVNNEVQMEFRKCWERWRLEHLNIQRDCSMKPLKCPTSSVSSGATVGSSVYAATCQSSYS

[5] = target: T3, Glucagon-like peptide 1 receptor (Mus musculus) (UniProt O35659); test: Positive allosteric modulator activity at mouse GLP-1R expressed in PSC-HEK293 cells in presence of EC20 level of GLP1(9-36)NH2 incubated for 30 mins by HTRF cAMP assay relative to control; assay type: functional, cell-based
T3 sequence (whole entry): T2 sequence (O35659 whole entry)

[6] = target: T1, Glucagon-like peptide 1 receptor; test: Positive allosteric modulator activity at human GLP-1R expressed in PSC-HEK293 cells in presence of EC20 level of GLP1(9-36)NH2 incubated for 30 mins by HTRF cAMP assay; assay type: functional, cell-based
Summary of the method: as §2, with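 “temperature.” for “temperature. HTRF cAMP read after 1 h lysis (665/620 nm).”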

[7] = target: T1, Glucagon-like peptide 1 receptor; test: Positive allosteric modulator activity at GLP-1R in human 1.1B4 cells in presence of EC20 level of GLP1(9-36)NH2 incubated for 30 mins by HTRF cAMP assay; assay type: functional, cell-based
Summary of the method: (§3)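 Human pancreatic β-cell line 1.1B4, 20,000 cells/well cultured overnight, washed twice; compound concentration-response with fixed 10 nM GLP1(9-36)NH2, 30 min. cAMP by HTRF 665/620 ratio, normalised to buffer (1x HBSS, 0.1% BSA, 1 mM IBMX; 0%) and GLP-1(7-36)NH2 (100%); 4-parameter logistic fit.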

[8] = target: T1, Glucagon-like peptide 1 receptor; test: Positive allosteric modulator activity at human GLP-1R expressed in PSC-HEK293 cells assessed as potentiation of GLP1(9-36)NH2-induced cAMP accumulation by measuring shift in EC50 of endogenous GLP1(9-36)NH2 at 10 uM incubated for 30 mins by HTRF cAMP assay relative to control; assay type: functional, cell-based
Summary of the method: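 Thawed frozen PSC-HEK293 cells stably expressing human GLP-1R, 2000 cells/well in HBSS/20 mM HEPES/0.1% BSA with 2 mM IBMX. Shift format: GLP1(9-36)NH2 dose-response with compound fixed at 10 or 3 µM; 30 min room temperature; cAMP by HTRF (665/620 nm ratio) after 1 h with lysis reagents; 4-parameter logistic fit; EC50 shift factor derived.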

[9] = target: T1, Glucagon-like peptide 1 receptor; test: Positive allosteric modulator activity at GLP-1R in human 1.1B4 cells in presence of EC20 level of GLP1(9-36)NH2 incubated for 30 mins by HTRF cAMP assay relative to control; assay type: functional, cell-based; summary of the method: as §3
[10] = target: T3, Glucagon-like peptide 1 receptor (Mus musculus); test: Positive allosteric modulator activity at GLP-1R in mouse MIN6-c4 cells assessed as effect on glucose-mediated increase in intracellular Ca2+ level by FLIPR assay relative to control; assay type: functional, cell-based
[11] = Stability in GSH assay; assay type: physicochemical
[12] = target: T1, Glucagon-like peptide 1 receptor; test: Displacement of radioactive labeled GLP-1(7-36)NH2 from human GLP-1R by radioactive ligand binding assay
[13] = Agonist activity at KATP channel (unknown origin); parameters: species or system Homo sapiens
[14] = target: Sodium channel protein type 2 subunit alpha (Homo sapiens) (UniProt Q99250); test: Effect on Nav1.2 (unknown origin)
Chain of Sodium channel protein type 2 subunit alpha (Homo sapiens) (Q99250 whole entry, looked up): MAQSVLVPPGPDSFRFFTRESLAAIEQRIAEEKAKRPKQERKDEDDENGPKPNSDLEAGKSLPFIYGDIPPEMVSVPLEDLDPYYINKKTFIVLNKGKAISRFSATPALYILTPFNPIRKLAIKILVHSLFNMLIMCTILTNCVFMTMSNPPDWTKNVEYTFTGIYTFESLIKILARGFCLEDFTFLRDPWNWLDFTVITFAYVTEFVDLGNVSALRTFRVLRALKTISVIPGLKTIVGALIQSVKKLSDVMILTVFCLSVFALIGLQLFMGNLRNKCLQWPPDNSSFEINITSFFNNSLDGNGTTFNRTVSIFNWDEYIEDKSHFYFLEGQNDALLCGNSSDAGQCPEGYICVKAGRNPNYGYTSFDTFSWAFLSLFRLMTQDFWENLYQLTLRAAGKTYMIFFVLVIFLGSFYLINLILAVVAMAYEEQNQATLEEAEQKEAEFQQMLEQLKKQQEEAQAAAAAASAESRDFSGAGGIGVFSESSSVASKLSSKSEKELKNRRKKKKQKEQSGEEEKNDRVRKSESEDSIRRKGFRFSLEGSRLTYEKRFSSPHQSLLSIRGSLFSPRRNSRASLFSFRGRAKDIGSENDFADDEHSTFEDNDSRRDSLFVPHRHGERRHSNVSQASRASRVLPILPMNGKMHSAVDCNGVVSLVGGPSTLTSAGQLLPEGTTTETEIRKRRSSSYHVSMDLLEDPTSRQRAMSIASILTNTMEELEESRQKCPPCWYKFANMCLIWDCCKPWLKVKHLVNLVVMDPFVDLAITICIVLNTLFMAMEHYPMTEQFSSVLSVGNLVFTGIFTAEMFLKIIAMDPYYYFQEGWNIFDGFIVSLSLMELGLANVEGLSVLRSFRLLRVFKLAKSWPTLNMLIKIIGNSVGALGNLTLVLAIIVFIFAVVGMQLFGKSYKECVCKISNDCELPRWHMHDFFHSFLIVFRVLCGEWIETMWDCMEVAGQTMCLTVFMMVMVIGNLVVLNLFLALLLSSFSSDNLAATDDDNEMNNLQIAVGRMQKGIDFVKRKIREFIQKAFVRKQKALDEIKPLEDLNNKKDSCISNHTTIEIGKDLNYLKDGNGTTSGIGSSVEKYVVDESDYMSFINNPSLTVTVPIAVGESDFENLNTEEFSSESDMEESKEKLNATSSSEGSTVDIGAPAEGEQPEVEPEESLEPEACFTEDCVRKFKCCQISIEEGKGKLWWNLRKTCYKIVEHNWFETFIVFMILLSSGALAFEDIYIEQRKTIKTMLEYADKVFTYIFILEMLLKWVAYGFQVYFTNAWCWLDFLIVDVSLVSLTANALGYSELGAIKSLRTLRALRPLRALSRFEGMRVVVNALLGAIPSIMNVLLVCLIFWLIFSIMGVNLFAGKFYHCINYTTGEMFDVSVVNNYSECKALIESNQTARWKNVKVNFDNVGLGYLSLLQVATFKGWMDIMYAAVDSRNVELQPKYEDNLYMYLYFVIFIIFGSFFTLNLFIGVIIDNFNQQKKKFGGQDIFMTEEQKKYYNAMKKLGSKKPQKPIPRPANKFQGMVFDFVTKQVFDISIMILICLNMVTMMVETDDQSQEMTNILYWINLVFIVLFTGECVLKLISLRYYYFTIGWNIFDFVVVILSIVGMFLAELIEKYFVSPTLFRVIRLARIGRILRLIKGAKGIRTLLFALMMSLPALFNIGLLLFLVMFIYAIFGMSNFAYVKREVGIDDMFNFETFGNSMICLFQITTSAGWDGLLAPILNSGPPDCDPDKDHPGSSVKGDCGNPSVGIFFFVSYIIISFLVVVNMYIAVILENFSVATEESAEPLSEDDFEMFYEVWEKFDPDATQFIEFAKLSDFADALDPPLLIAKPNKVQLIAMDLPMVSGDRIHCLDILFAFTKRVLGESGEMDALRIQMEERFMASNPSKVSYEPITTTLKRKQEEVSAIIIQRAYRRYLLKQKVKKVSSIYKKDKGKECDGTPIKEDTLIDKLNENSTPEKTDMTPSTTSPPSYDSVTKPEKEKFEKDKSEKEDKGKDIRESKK

[15] = target: Sodium channel protein type 5 subunit alpha (Homo sapiens, UniProt Q14524); test: Effect on Nav1.5 (unknown origin)
Chain of Sodium channel protein type 5 subunit alpha (Q14524 whole entry): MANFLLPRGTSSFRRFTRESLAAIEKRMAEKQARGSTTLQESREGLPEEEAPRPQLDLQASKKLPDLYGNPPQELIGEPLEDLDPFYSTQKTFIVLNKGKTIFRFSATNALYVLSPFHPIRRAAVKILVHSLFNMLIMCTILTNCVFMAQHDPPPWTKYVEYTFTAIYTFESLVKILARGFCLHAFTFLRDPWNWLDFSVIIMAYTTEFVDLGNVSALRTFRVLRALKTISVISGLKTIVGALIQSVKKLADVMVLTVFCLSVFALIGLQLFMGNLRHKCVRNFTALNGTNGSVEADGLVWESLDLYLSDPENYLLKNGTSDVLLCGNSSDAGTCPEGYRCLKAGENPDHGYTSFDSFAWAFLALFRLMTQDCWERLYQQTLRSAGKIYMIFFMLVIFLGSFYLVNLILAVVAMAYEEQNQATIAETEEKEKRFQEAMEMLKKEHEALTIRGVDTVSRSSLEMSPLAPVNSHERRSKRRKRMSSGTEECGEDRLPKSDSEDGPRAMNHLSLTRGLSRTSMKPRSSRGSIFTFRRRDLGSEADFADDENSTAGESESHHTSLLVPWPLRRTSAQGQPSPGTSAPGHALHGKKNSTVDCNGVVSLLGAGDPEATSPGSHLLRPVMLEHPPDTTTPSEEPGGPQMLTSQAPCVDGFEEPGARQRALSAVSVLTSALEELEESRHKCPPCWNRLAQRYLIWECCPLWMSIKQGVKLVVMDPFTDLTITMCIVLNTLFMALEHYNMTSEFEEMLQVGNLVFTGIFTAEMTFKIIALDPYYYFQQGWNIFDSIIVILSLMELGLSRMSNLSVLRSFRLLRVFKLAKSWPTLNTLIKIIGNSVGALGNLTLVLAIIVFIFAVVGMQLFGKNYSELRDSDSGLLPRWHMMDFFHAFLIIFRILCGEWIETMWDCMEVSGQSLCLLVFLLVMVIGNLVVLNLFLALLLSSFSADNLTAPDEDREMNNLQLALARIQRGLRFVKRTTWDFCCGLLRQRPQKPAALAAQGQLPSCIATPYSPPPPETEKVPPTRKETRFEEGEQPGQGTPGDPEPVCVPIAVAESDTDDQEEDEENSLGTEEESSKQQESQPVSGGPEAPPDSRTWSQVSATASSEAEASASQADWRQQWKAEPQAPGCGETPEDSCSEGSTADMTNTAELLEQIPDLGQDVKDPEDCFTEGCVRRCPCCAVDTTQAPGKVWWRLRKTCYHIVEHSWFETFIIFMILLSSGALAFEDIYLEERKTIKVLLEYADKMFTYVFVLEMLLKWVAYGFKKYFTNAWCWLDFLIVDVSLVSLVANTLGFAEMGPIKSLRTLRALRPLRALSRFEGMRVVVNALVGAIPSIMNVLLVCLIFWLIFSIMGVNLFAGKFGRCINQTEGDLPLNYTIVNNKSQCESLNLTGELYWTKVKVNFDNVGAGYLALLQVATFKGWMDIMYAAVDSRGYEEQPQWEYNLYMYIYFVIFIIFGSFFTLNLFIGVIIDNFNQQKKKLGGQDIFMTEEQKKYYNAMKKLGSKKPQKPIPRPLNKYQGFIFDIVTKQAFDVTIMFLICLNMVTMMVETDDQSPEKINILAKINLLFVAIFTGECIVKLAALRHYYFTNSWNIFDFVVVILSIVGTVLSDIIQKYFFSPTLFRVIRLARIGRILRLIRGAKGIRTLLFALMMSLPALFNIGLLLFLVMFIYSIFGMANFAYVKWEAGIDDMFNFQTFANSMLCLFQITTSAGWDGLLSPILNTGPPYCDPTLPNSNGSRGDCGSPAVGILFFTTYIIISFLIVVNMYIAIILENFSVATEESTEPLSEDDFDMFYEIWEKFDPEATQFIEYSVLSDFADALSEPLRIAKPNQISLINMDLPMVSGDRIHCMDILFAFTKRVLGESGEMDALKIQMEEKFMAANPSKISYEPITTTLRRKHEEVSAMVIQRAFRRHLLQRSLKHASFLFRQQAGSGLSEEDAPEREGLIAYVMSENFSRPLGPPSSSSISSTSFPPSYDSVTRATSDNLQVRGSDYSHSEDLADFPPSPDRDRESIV

[16] = target: T3, Glucagon-like peptide 1 receptor (Mus musculus); test: Inhibition of 15 mM glucose-mediated increase in intracellular Ca2+ level in mouse MIN6-c4 cells at 30 uM by FLIPR assay relative to control; assay type: functional, cell-based
[17] = Tmax in mouse at 10 mg/kg, po; conditions: in vivo
[18] = Cmax in mouse at 10 mg/kg, po; conditions: in vivo

SMILES: CC[C@H](C)[C@H](NC(=O)[C@H](Cc1ccccc1)NC(=O)[C@H](CCC(=O)O)NC(=O)[C@H](CCCCN)NC(=O)[C@H](C)NC(=O)[C@H](C)NC(=O)[C@H](CCC(N)=O)NC(=O)CNC(=O)[C@H](CCC(=O)O)NC(=O)[C@H](CC(C)C)NC(=O)[C@H](Cc1ccc(O)cc1)NC(=O)[C@H](CO)NC(=O)[C@H](CO)NC(=O)[C@@H](NC(=O)[C@H](CC(=O)O)NC(=O)[C@H](CO)NC(=O)[C@@H](NC(=O)[C@H](Cc1ccccc1)NC(=O)[C@@H](NC(=O)CNC(=O)[C@@H](N)CCC(=O)O)[C@@H](C)O)[C@@H](C)O)C(C)C)C(=O)N[C@@H](C)C(=O)N[C@@H](Cc1c[nH]c2ccccc12)C(=O)N[C@@H](CC(C)C)C(=O)N[C@H](C(=O)N[C@@H](CCCCN)C(=O)NCC(=O)N[C@@H](CCCNC(=N)N)C(N)=O)C(C)C
Activity (Mus musculus [1]): inactive
Activity (Mus musculus [2]): inactive

Emax [3]: 91%
EC50 [4]: 300 nM
Emax [5]: 100%
SMILES: Cc1cc(-n2nc3c(c2-n2ccn(-c4ccc5c(cnn5C)c4F)c2=O)[C@H](C)N(C(=O)c2cc4cc([C@H]5CCOC(C)(C)C5)ccc4n2[C@@]2(c4noc(=O)[nH]4)C[C@@H]2C)CC3)cc(C)c1F [ORFORGLIPRON]

EC50 [6]: 5 nM
Emax [3]: 99%
EC50 [7]: Not Active
Ratio EC50 [8]: 3800
Emax [9]: inactive
fold change (FC) [10]: inactive
Stability [11]: Stable
inhibition [12]: inactive
EC50 [13]: 2670 nM
Activity [14]: Active
SMILES: CC(C)(C)OC(=O)n1c2c(c3ccccc31)C[C@H]1C(=O)NC[C@@H]2N1C(=O)CC1CCC(F)(F)CC1
Activity [15]: Active

inhibition [16]: Active
SMILES: CC1=Nc2ccc(Cl)cc2S(=O)(=O)N1

Tmax [17]: 1.5 h
Cmax [18]: 13 µM
SMILES: CO[C@H]1/C=C/O[C@@]2(C)Oc3c(C)c(O)c4c(O)c(c(/C=N/N5CCN(C)CC5)c(O)c4c3C2=O)NC(=O)/C(C)=C\C=C\[C@H](C)[C@H](O)[C@@H](C)[C@@H](O)[C@@H](C)[C@H](OC(C)=O)[C@@H]1C [RIFAMPIN]

— ChEMBL document CHEMBL4354813, “Design, Synthesis, and Pharmacological Evaluation of Potent Positive Allosteric Modulators of the Glucagon-like Peptide-1 Receptor (GLP-1R)” (J Med Chem, 2020)
